# Most compounds without a hit are left out; they make up all but 3.8% or so of the library.
# OX1R antag-1: OX1R (human) antagonism; O43613; OX1R-expressing cells, FRET antagonist read-out; inhibition, % at 6.6 µM; 1.8% of 330,000 active; in the data active means inhibition mostly above about 38%, no sharp cut-off; inactive means mostly below about 40%;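 further: 0% = agonist challenge alone and 100% = reference antagonist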
# Target sequence (O43613 whole entry, looked up): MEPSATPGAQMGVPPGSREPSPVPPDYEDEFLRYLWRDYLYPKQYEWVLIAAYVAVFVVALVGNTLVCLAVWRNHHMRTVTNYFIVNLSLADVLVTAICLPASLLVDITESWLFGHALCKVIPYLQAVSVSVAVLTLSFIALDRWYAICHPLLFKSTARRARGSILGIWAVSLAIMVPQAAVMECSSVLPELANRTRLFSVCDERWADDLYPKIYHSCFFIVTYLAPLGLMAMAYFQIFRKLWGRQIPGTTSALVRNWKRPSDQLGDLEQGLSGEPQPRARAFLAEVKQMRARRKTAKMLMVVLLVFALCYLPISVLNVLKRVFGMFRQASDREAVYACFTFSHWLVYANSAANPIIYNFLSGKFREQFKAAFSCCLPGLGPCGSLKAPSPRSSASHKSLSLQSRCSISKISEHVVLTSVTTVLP
# GPR7 antagonist: antagonists of human GPR7 (neuropeptides B/W receptor 1). 1.1% of 290,000 active. inhibition, % at 4.4 µM. GPR7-expressing cells, fluorescence antagonist assay. P48145; in the data active means inhibition above about 16%, passing the limit was not always enough;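 further: cells stimulated with the agonist NPW; 0% = agonist with vehicle and 100% = vehicle without agonist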
# OX1R antag-2: antagonists of human orexin 1 receptor. O43613. CHO/OX1R cells, Fluo-8 calcium fluorescence, orexin A. AID 434989. 0.43% of 330,000 active. inhibition, % at 5 µM;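 active means inhibition above its plate's threshold, mean inhibition of all tested compounds on the plate plus 3 SD, cut at about 37% in these data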;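 further: 0% = orexin A challenge wells and 100% = SB-334867-A antagonist wells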
# CHO parental Ca: signal in parental CHO cells, OX1R antagonist counter-screen; parental CHO-K1, ATP-induced calcium, Fluo-8 fluorescence; inhibition, % at 5.6 µM; 0.63% of 330,000 active;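 active means inhibition above that plate's mean sample inhibition plus 3 SD, cut at about 26% in these data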;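 further: 0% = ATP-challenged DMSO wells and 100% = DMSO wells without ATP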
#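 test system = CHO parental line | reagent = ATP stimulus | measured by = intracellular calcium via Fluo-8 no-wash fluorescent dye | control set = ATP and no-ATP DMSO wells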
# MPTP block: blocks calcium-induced mitochondrial swelling | isolated mouse mitochondria, Ca2+ swelling absorbance, 30 min | inhibition, % at 10 µM | 1.4% of 360,000 active | AID 602449;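 active means inhibition of 50% or more, scaled per plate between neutral and stimulator controls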;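 further: 0% = DMSO wells given calcium and 100% = 1 mM EGTA wells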
# Rh123 counter: membrane potential counter-screen of mitochondrial pore inhibitors. inhibition, % at 10 µM. shares compounds with MPTP block. isolated mitochondria, Rhodamine 123 fluorescence. 78% of 5,000 active. AID 624504; in the data active means inhibition above about 22%;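 further: 0% = DMSO vehicle and 100% = positive control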
# MPTP swell DR: MPTP inhibition, dose response swelling confirmation; shares compounds with MPTP block; isolated mitochondria swelling, absorbance; IC50, µM; 58% of 780 active; in the data active means IC50 below about 20 µM
# MPTP cs DR: counter-screen for mitochondrial permeability transition pore inhibitors, dose response | shares compounds with MPTP block | isolated mitochondria counterscreen, fluorescence read-out | IC50, µM | 49% of 780 active | AID 651564; in the data active means IC50 below about 80 µM
# The depositor's hits bear a star; i = inactive; . = not tested or not shown; ! = repeats disagree.
SMILES,OX1R antag-1,GPR7 antagonist,OX1R antag-2,CHO parental Ca,MPTP block,Rh123 counter,others
Cc1ccc(N(C(=O)c2snc(C(N)=O)c2N)C(C(=O)NC2CCCC2)c2ccc(C)o2)cc1 (configuration not stated),20,-23,-13,-33,1,.,
Oc1ccc(C[C@@H]2CNCCN2CCc2cc(C(F)(F)F)cc(C(F)(F)F)c2)cc1,-1,.,-2,6,94*,-24,MPTP swell DR=4.3*;MPTP cs DR=>80
Cc1cccc(C)c1NC(=O)C1(C)CCC(=O)N1c1cc(C(C)(C)C)nn1C (configuration not stated),.,.,.,.,-1,.,
COc1ccc(CCNc2ncnc3sccc23)cc1OC,58,9,42*,76*,95*,80*,
Cc1ccc2c(c1)c1c(n2CC(O)CNC(C)(C)C)CCCC1 (configuration not stated),.,21*,.,.,70*,-18,MPTP swell DR=13*;MPTP cs DR=>80
CN(C)S(=O)(=O)c1cccc(NC(=O)CSc2nc3ccccc3[nH]2)c1,26,-14,-3,-3,1,.,
OC(COc1ccc(Cl)cc1)CN1C2=NCCCN2c2ccccc21 (configuration not stated),11,-2,-19,-19,70*,-7,MPTP swell DR=18*;MPTP cs DR=>80
Cc1ccc(OCCNS(=O)(=O)c2ccc(N3CCCC3=O)cc2)cc1,26,-7,18,16,84*,70*,
COc1ccc(NC(=O)N2CCN(C(=O)C(Cc3ccc(F)cc3)NC(C)=O)CC2)cc1 (configuration not stated),5,-11,-1,-2,-2,.,
COc1ccc([N+](=O)[O-])cc1NC(=S)NC(NC(=O)C(c1ccccc1)c1ccccc1)C(Cl)(Cl)Cl (configuration not stated),30,4,23,32,95*,64*,
c1ccc(-c2csc3ncnc(NCc4ccccn4)c23)cc1,17,-13,-13,1,62*,33*,
COc1ccc(N(C)C(=O)c2cc3c(s2)-c2c(C)cccc2OC3)c(OC)c1,25,-9,-32,-11,4,.,
S=C(Nc1ccc(Cl)cc1)NC1CCCCC1,20,-14,-13,-3,82*,93*,
O=C(Nc1ccccc1O)C(c1ccccc1)c1ccccc1,14,19,23,67*,83*,83*,
CC(=O)NC(NC(=S)Nc1cccc(Br)c1)C(Cl)(Cl)Cl (configuration not stated),9,-4,1,-7,95*,76*,
CC(C)(C)c1ccc(OCCCC(=O)NNC(=O)c2ccccc2O)cc1,20,.,-4,13,69*,82*,
COc1ccc(Nc2cc(C)c3c(O)cccc3n2)cc1,32,3,-10,-10,36,.,
O=C(NNC(=O)c1cccc(O)c1)Nc1ccc([N+](=O)[O-])cc1,39,2,-11,6,56*,36*,
Cc1ccc2nc(Cl)c(/C=N/NC(=O)[C@H]3C[C@@H]3c3ccccc3)cc2c1,3,0,-29,-21,14,.,
CCCCc1c(-c2ccccc2OC)ncn1CCc1ccccc1OC,.,.,.,.,80*,115*,
CN1CCCN(C(=O)CNC(=O)c2ccccc2Br)CC1,15,.,14,-18,0,.,
O=C(NCCN1CCOCC1)c1ccc(=O)n(Cc2ccc(Cl)cc2)c1,18,-1,-14,-10,1,.,
Cc1ccc(NC(=O)C(C)c2ccc([N+](=O)[O-])cc2)cc1Cl (configuration not stated),16,40*,-28,-7,80*,87*,
CCOC(=O)c1ccc(NC(=O)CCc2nc(-c3ccccc3)no2)cc1,25,-9,33,28,62*,69*,
CCCCNC(=O)C(NC(=O)c1ccc(=O)[nH]c1)C(=O)c1ccccc1 (configuration not stated),.,.,.,.,-1,.,
SMILES,OX1R antag-1,GPR7 antagonist,OX1R antag-2,CHO parental Ca,MPTP block,Rh123 counter,others
COc1ccc(OCC(=O)N/N=C/C=C/c2ccccc2)cc1,24,1,-4,0,2,.,
C=CCN(CC=C)C(=O)c1ccc2nc(Cc3ccc(OC)c(OC)c3)oc2c1,5,14,-25,-12,50*,11,MPTP swell DR=i;MPTP cs DR=43*
O=C(NCCCNc1ccc(C(F)(F)F)cc1[N+](=O)[O-])c1ccc(Cl)cc1,16,13,-8,-10,58*,74*,
COCCn1c(Cc2ccccc2)nnc1SCc1ccc([N+](=O)[O-])cc1,19,16,-13,-5,-1,.,
CC1(C(=O)O)COC(c2ccc([N+](=O)[O-])cc2)OC1 (configuration not stated),24,5,1,-4,-2,.,
COc1ccc(NC(=O)CC(C)c2ccccc2)cc1S(=O)(=O)N1CCOCC1 (configuration not stated),4,.,-18,-16,-1,.,
CCCS(=O)(=O)NC(=O)C1(C)CCN(C(=O)c2ccccc2F)C1 (configuration not stated),.,.,.,.,0,.,
Cc1[nH]n(-c2ccccc2)c(=O)c1/C=N/NC(=O)c1cccc([N+](=O)[O-])c1,44,-5,-5,-17,4,.,
CCCCC(=O)NC(=S)NNC(=O)c1ccc(Cl)cc1Cl,.,-3,.,.,51*,-13,MPTP swell DR=15*;MPTP cs DR=>80
Cc1c(C(=O)Nc2cnccn2)oc2ccccc12,27,-9,-18,-18,0,.,
Cc1cc(C(=O)CSc2n[nH]c(N)n2)c(C)n1-c1cc(F)ccc1F,5,-14,-9,-8,59*,3,MPTP cs DR=>80
Cc1c(Br)c([N+](=O)[O-])nn1CC(=O)Nc1cccc2nonc12,10,-3,-25,-22,5,.,
O=C(COC(=O)CCSc1ccc(Cl)cc1)NCc1ccco1,7,-10,-15,-8,1,.,
CCC(C)c1ccc(NC(=S)NCc2cccs2)cc1 (configuration not stated),11,-8,5,-16,97*,85*,
CC(C)C(=O)N[C@H]1CCC2C3CC=C4C[C@@H](O)CC[C@]4(C)C3CC[C@@]21C (some centres not stated),12,.,-9,-18,1,.,
Cc1onc(-c2c(F)cccc2Cl)c1C(=O)OCc1cnc(Cl)s1,15,1,-6,-20,52*,5,MPTP swell DR=i;MPTP cs DR=66*
COc1cc(NC(=O)CSCC(=O)Nc2cccc(C(F)(F)F)c2)c(Cl)cc1Cl,14,-3,9,0,58*,63*,
CC1CCN(S(=O)(=O)c2ccc(C(=O)Nc3ccccc3-c3nc4ccccc4[nH]3)cc2)CC1,8,-14,-24,-10,94*,64*,
CCN1CCCC1CNC(=O)c1cc2c(-c3ccc(Cl)cc3)nn(C)c2s1 (configuration not stated),7,12,-17,-16,83*,-19,MPTP swell DR=11*;MPTP cs DR=>80
COc1ccc(NC(=O)CSc2nc3nc(-c4cccs4)cc(C(F)(F)F)c3c(=O)[nH]2)c(OC)c1,22,-3,-15,-9,23,.,
C#CCOCCOCCOCCNc1nc(N2CCN(C(=O)[C@H]([C@@H](C)CC)n3cc([C@@H](N)CC(C)C)nn3)CC2)nc(N2CCN(C(=O)[C@H](CCCCN)n3cc([C@@H](N)C(C)CC)nn3)CC2)n1 (some centres not stated),-1,-16,8,-2,76*,-16,MPTP swell DR=2.4*;MPTP cs DR=>80

# Bioassay records as filed in PubChem.
